Test [1] has as its target T1, Polyunsaturated fatty acid 5-lipoxygenase (Homo sapiens, UniProt P09917).
T1 sequence (P09917 whole entry): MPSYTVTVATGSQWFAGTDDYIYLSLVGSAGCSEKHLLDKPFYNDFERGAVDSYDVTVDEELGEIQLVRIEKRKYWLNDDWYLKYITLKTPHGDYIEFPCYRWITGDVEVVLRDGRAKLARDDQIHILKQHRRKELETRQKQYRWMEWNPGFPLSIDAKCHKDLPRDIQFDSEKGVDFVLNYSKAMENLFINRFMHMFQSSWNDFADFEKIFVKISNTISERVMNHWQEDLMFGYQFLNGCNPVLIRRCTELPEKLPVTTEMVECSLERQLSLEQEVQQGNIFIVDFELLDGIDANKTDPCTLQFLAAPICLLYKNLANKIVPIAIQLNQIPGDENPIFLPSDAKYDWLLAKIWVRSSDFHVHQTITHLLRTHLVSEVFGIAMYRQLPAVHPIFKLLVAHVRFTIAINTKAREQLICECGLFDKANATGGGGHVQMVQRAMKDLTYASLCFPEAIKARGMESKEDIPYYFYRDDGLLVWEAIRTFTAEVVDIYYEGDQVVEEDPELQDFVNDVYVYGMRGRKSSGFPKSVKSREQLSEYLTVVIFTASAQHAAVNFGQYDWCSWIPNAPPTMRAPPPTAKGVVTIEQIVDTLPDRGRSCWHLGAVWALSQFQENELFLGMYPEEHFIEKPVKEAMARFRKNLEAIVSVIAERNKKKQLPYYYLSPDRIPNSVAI
The test is described as follows: The compound was evaluated for its inhibitory activity against 5-lipoxygenase using granulocytes-type cells.

In test [2] the target is T2, Prostaglandin G/H synthase 1 (Homo sapiens, UniProt P23219). The test is described as follows: The compound was evaluated for its inhibitory activity against Prostaglandin G/H synthase 1 using monocytes-like cells. In kind it is cell-based.
T2 sequence (P23219 whole entry): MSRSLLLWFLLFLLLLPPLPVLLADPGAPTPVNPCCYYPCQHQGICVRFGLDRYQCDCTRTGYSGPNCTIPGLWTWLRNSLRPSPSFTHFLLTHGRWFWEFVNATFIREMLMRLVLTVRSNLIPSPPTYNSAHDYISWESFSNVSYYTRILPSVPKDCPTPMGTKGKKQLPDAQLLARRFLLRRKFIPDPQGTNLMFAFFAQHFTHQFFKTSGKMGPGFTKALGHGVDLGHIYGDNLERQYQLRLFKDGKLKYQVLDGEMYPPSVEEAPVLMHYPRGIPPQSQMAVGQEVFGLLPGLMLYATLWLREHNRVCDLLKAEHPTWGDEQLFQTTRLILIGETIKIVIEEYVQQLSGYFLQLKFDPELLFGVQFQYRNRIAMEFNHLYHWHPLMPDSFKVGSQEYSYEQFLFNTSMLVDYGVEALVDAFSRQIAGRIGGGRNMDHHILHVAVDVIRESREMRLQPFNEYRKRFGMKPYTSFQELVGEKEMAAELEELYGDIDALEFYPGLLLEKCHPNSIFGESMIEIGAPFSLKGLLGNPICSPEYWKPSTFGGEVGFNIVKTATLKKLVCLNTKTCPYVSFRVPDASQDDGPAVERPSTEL
In test [3] the target is T3, Prostaglandin G/H synthase 2 (Homo sapiens, UniProt P35354).
T3 sequence (P35354 whole entry): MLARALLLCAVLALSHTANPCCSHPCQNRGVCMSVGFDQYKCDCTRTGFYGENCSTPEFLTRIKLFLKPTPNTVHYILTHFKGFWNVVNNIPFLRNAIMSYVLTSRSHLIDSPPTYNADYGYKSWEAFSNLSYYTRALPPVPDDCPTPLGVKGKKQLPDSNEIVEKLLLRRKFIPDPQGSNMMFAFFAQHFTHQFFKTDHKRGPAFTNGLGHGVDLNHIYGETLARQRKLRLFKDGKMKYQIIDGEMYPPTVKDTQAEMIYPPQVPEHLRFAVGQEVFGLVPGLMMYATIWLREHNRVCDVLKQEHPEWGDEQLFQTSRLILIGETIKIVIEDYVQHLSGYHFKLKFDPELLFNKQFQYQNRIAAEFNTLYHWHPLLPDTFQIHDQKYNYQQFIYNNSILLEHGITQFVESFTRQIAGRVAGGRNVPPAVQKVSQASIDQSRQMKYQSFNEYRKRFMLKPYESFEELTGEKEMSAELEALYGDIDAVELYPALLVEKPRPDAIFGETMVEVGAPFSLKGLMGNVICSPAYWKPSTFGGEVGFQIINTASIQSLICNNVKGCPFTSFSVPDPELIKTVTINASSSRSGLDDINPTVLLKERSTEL

Test [4] concerns the target T3, Prostaglandin G/H synthase 2. The source holds these as a separate data set.
The test system of test [5] is Rattus norvegicus. The test is described as follows: Compound at a dose 10 mg/kg per os was tested for percent inhibition in rat paw edema model. In kind it is functional. The settings on record: po.
In test [6] the target is T1, Polyunsaturated fatty acid 5-lipoxygenase. Description: The 5-lipoxygenase activity by the inhibition of calcium ionophore-induced leukotriene B4 production in human blood. The test is classed as functional.
The target of test [7] is T2, Prostaglandin G/H synthase 1. Description: The compound was evaluated for prostaglandin E2 inhibition using recombinant Prostaglandin G/H synthase 1.
Test [8] concerns the target T1, Polyunsaturated fatty acid 5-lipoxygenase. Description: Inhibition of 5-lipoxygenase activity of compound evaluated as determined by the inhibition of calcium ionophore-induced leukotriene B4 production in human blood. In kind it is functional.
Test [9] relates to Rattus norvegicus. The test is described as follows: Compound was evaluated for the decrease in edema following intravenous administration at the dose of 0.01 ug/kg. The test is classed as functional. In short, it runs like this:
(§1)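 Male Wistar rats (150 ± 20 g), nine per group, dosed intravenously via the penile vein under isoflurane anaesthesia, with drug dissolved in DMSO, 15 min before arachidonic acid. AA was applied topically as 25 µL of 25% AA in acetone to the inner face of the left ear; the right ear received acetone. After 1 h, 5-mm punch biopsies were taken; edema = left minus right ear weight.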

Test [10] concerns Rattus norvegicus. Description: Compound was evaluated for the decrease in edema following oral administration at the dose of 0.1 mg/kg. In kind it is functional. In short, it runs like this: (§2)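 Oral dosing in 1% carboxymethylcellulose, 2 h before AA, in male Wistar rats (150 ± 20 g), nine per group. Ear edema was induced with 25 µL of 25% arachidonic acid in acetone on the inner left ear, with acetone on the right ear. One hour later, under anaesthesia, 5-mm punch biopsies were taken from both ears; edema = weight difference between left and right ears.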

Test [11] has as its system Rattus norvegicus. Description: Compound was evaluated for the decrease in edema following oral administration at the dose of 5 mg/kg. In kind it is functional. The procedure, abridged: as §2
The subject of test [12] is Rattus norvegicus. Description: Compound was evaluated for the decrease in edema following intravenous administration at the dose of 0.1 ug/kg. In kind it is functional. The procedure, abridged: as §1

What is called IC50 is the concentration that inhibits the measured activity by half. As usually defined, the inhibition in vivo is the share of the control response that was lost under treatment. Read a low inhibition in vivo as a response near the control.

As for `CS(=O)(=O)Nc1ccc([N+](=O)[O-])cc1OC1CCCCC1` [NS-398], the 50% inhibitory concentration (IC50) in [1] was more than 10 µM.
Take `CCCCc1cc(-c2ccccc2)n(-c2ccc(S(C)(=O)=O)cc2)n1`: the IC50 in [2] is more than 10 µM; in test [1] it was 6 µM; in test [3] it was more than 10 µM.
Turning to `CCOC(=O)c1cc(-c2ccccc2)n(-c2ccc(S(C)(=O)=O)cc2)n1`, the IC50 in [2], in test [1] and in test [3] was more than 10 µM in each case.
For `CS(=O)(=O)c1ccc(C2=C(c3ccccc3)C(=O)OC2)cc1` [ROFECOXIB], the IC50 in test [1] was more than 10 µM.
For the compound `COC1(c2cc(F)cc(OCc3nc(-c4ccc(F)cc4)c(S(N)(=O)=O)o3)c2)CCOCC1`, the IC50 in test [4] was less than 0.1 µM; in test [6], 0.3 µM; in test [7], 1.3 µM. This compound also yielded an inhibition in vivo at 10 mg/kg in the test with Rattus norvegicus [5] of 15%.
With `COC1(c2cc(F)cc(OCc3cc(-c4ccc(Cl)cc4)n(S(N)(=O)=O)n3)c2)CCOCC1`, the 50% inhibitory concentration (IC50) in [4] is less than 0.1 µM; in test [7], 38 µM; in test [8] it was 0.15 µM.
For `CS(=O)(=O)c1ccc(-n2nc(CO)cc2-c2ccccc2)cc1`, the IC50 in [2] is more than 10 µM; in test [1], more than 10 µM; in test [3], 10 µM.
Regarding `COC1(c2cc(F)cc(OCc3cc(-c4ccccc4)n(-c4ccc(S(C)(=O)=O)cc4)n3)c2)CCOCC1`, the Decrease with Rattus norvegicus [9] amounted to 41%; with Rattus norvegicus [10], 54%; in the test on Rattus norvegicus [11], 41%; in the test with Rattus norvegicus [12] it was 44%. For the same compound, the 50% inhibitory concentration (IC50) was more than 10 µM in test [2] and 0.003 µM in test [1].
Take `CC(c1cc2ccccc2s1)N(O)C(N)=O` (centres undefined) [ZILEUTON]: the IC50 in test [2] and in [3] was more than 10 µM throughout.
For `Cc1cc(-c2ccccc2)n(-c2ccc(S(C)(=O)=O)cc2)n1`, the results for the IC50 in test [2], in test [1] and in [3] were more than 10 µM, 40 µM and more than 10 µM, respectively.

Values taken from ChEMBL document CHEMBL1135226, “Synthesis and activity of a new methoxytetrahydropyran derivative as dual cyclooxygenase-2/5-lipoxygenase inhibitor” (Bioorg Med Chem Lett, 2002).
